From ChEMBL document CHEMBL1828603, “Synthesis, antimicrobial activity and possible mechanism of action of 9-bromo-substituted indolizinoquinoline-5,12-dione derivatives” (2011)
In brackets after ≈: the same amount, converted by molar mass. Activity calls are given as the source filed them. No cut-off for these calls is given here.

Tests used:
Staphylococcus aureus [1] = assay: Antimicrobial activity against methicillin-resistant Staphylococcus aureus isolate 72754 by broth microdilution method; format: functional
Procedure, shortened: (§1)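 MRSA clinical isolates from Guangzhou Liuhuaqiao Hospital, China. Tested by two-fold broth dilution in Mueller-Hinton broth from a top concentration of 64 µg/ml. Compound in DMSO was added to culture at 5 × 10^5 cells/ml and serially halved. Plates were incubated at 37 °C overnight with OD600 read-out. MIC came from ≥2 independent experiments.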

Staphylococcus aureus [2] = assay: Antimicrobial activity against methicillin-resistant Staphylococcus aureus isolate 071843 by broth microdilution method; format: functional; procedure, shortened: as §1
Staphylococcus aureus [3] = assay: Antimicrobial activity against methicillin-resistant Staphylococcus aureus isolate 82731 by broth microdilution method; format: functional; procedure, shortened: as §1
Staphylococcus aureus [4] = assay: Antimicrobial activity against methicillin-resistant Staphylococcus aureus isolate 071429 by broth microdilution method; format: functional; procedure, shortened: as §1
Staphylococcus aureus [5] = assay: Antimicrobial activity against methicillin-resistant Staphylococcus aureus isolate 83160 by broth microdilution method; format: functional; procedure, shortened: as §1
Staphylococcus aureus [6] = assay: Antimicrobial activity against methicillin-resistant Staphylococcus aureus isolate 82896 by broth microdilution method; format: functional; procedure, shortened: as §1
Staphylococcus aureus [7] = assay: Antimicrobial activity against methicillin-resistant Staphylococcus aureus isolate 82924 by broth microdilution method; format: functional; procedure, shortened: as §1
Escherichia coli [8] = assay: Inhibition of Escherichia coli DNA gyrase supercoiling activity using pHOT1 DNA as substrate at 1 uM after 60 mins by agarose gel electrophoretic analysis
Procedure, shortened: (§2)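 Supercoiling assay with 1 U DNA gyrase (E. coli or S. aureus) and 0.5 µg relaxed pHOT1 DNA in Tris–HCl pH 7.5 buffer (KCl, MgCl2, DTT, spermidine, 1 mM ATP, glycerol, BSA), ± compound, 37 °C for 60 min. Stopped with proteinase K, run on 1% agarose in TAE at 3 V/cm, stained with Gel Red and imaged under UV.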

Escherichia coli [9] = assay: Inhibition of Escherichia coli DNA gyrase supercoiling activity using pHOT1 DNA as substrate at 100 uM after 60 mins by agarose gel electrophoretic analysis; procedure, shortened: as §2
[10] = molecular target: DNA gyrase (Staphylococcus aureus) (UniProt P0A0K8+P20831); assay: Inhibition of Staphylococcus aureus DNA gyrase supercoiling activity using pHOT1 DNA as substrate at 125 uM after 60 mins by agarose gel electrophoretic analysis; format: protein-complex assay; procedure, shortened: as §2
DNA gyrase (Staphylococcus aureus), sequence (P0A0K8 2-644 limits assumed): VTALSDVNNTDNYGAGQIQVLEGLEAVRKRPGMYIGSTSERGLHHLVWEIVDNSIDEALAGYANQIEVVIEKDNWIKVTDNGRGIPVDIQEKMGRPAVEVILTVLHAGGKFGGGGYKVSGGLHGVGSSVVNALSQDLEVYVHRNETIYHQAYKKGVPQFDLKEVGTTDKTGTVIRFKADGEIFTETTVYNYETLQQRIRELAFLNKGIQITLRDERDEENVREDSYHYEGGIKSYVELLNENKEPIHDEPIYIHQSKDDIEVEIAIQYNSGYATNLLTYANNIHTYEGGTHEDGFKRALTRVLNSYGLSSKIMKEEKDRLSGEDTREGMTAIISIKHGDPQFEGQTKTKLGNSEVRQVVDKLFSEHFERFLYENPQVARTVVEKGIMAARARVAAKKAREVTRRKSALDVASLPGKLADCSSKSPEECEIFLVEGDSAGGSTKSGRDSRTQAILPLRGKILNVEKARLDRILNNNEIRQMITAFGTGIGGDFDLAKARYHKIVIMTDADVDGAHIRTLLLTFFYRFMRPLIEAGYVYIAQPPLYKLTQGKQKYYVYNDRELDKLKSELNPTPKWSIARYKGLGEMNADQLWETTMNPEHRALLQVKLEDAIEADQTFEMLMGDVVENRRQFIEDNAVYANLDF
DNA gyrase (Staphylococcus aureus), sequence (P20831 whole entry partner): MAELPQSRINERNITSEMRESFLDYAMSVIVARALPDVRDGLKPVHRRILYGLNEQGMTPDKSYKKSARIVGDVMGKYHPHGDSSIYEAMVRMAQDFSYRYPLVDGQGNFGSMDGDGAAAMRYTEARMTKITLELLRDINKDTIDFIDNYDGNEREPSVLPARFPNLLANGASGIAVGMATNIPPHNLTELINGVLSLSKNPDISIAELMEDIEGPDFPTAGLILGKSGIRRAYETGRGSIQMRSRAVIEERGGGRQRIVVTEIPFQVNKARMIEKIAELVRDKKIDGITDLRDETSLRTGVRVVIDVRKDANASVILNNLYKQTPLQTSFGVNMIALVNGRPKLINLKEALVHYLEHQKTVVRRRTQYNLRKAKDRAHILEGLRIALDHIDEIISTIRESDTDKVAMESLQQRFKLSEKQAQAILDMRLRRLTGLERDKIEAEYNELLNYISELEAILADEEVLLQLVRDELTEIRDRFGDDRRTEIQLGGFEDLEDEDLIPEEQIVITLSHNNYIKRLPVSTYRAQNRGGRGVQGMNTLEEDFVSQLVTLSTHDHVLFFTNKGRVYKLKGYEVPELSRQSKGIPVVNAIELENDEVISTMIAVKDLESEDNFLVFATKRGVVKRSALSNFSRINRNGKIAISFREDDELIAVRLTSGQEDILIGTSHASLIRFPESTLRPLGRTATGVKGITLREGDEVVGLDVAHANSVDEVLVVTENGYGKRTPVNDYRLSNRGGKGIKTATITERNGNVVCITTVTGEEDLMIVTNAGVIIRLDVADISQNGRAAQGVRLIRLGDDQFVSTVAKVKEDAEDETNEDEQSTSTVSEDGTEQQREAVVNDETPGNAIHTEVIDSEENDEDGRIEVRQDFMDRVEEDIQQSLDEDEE

Staphylococcus aureus [11] = assay: Inhibition of Staphylococcus aureus topoisomerase 4-mediated relaxation of supercoiled pBR322 DNA at 1 uM after 30 mins by agarose gel electrophoretic analysis
Procedure, shortened: (§3)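 Relaxation assay with 1 U Topo IV and 0.5 µg supercoiled pBR322 DNA in HEPES–KOH pH 7.6 buffer (potassium glutamate, magnesium acetate, DTT, 1 mM ATP, BSA), 37 °C for 30 min. Stopped with chloroform/iso-amyl alcohol (24:1), then run on 1% agarose gel in TAE at 5 V/cm.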

Staphylococcus aureus [12] = assay: Inhibition of Staphylococcus aureus topoisomerase 4-mediated relaxation of supercoiled pBR322 DNA at 25 uM after 30 mins by agarose gel electrophoretic analysis; procedure, shortened: as §3
Escherichia coli [13] = assay: Inhibition of Escherichia coli topoisomerase 4-mediated relaxation of supercoiled pBR322 DNA at 125 uM after 30 mins by agarose gel electrophoretic analysis; procedure, shortened: as §3
Escherichia coli [14] = assay: Inhibition of Escherichia coli topoisomerase 4 assessed as decatenation of kDNA at 25 uM after 30 mins by electrophoresis
Procedure, shortened: (§4)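 Decatenation assay with 1 U Topo IV and 200 ng catenated kDNA in HEPES–KOH pH 7.6 buffer (potassium glutamate, magnesium acetate, DTT, 1 mM ATP, BSA), 37 °C for 30 min. Stopped with chloroform/iso-amyl alcohol (24:1), then run on 1% agarose gel in TAE at 10 V/cm.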

Staphylococcus aureus [15] = assay: Inhibition of Staphylococcus aureus topoisomerase 4 assessed as decatenation of kDNA at 125 uM after 30 mins by electrophoresis; procedure, shortened: as §4
Staphylococcus aureus [16] = assay: Ratio of MIC for vancomycin to compound for methicillin-resistant Staphylococcus aureus ATCC 43300 by broth microdilution method; format: functional
Escherichia coli [17] = assay: Antimicrobial activity against Escherichia coli ATCC 25922 by two fold microdilution method; format: functional
Procedure, shortened: (§5)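 Two-fold broth microdilution in Mueller-Hinton broth. Compound in DMSO added to bacterial culture at 5 × 10^5 cells/ml, starting at 64 µg/ml, then serially doubled down. Incubated at 37 °C overnight and read as OD600. MIC taken as the minimum inhibitory concentration, obtained in at least two independent experiments.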

[18] = test system: Salmonella enterica subsp. enterica serovar Paratyphi B; assay: Antimicrobial activity against Salmonella paratyphi B CMCC 50094 by two fold microdilution method; format: functional
Procedure, shortened: (§6)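 Two-fold serial dilution in Mueller-Hinton broth, starting at 64 µg/ml. Compound was added as a DMSO solution to bacterial culture at 5 × 10^5 cells/ml, then double-diluted. Plates were incubated overnight at 37 °C and OD600 was read. MIC was taken from at least two independent experiments.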

Pseudomonas aeruginosa = assay: Antimicrobial activity against Pseudomonas aeruginosa ATCC 27853 by two fold microdilution method; format: functional; procedure, shortened: as §5
Streptococcus = assay: Antimicrobial activity against hemolytic Streptococcus Group B CMCC 32210 by two fold microdilution method; format: functional; procedure, shortened: as §5
Staphylococcus aureus [19] = assay: Antimicrobial activity against Staphylococcus aureus ATCC 25923 by two fold microdilution method; format: functional; procedure, shortened: as §6
[20] = test system: Staphylococcus epidermidis; assay: Antimicrobial activity against Staphylococcus epidermidis ATCC 12228 by two fold microdilution method; format: functional; procedure, shortened: as §5
Enterococcus faecalis = assay: Antimicrobial activity against Enterococcus faecalis ATCC 29212 by two fold microdilution method; format: functional; procedure, shortened: as §5
Candida albicans = assay: Antifungal activity against Candida albicans ATCC 10231 by two fold microdilution method; format: functional
Staphylococcus aureus [21] = assay: Antimicrobial activity against methicillin-resistant Staphylococcus aureus ATCC 43300 by two fold microdilution method; format: functional; procedure, shortened: as §6
Staphylococcus aureus [22] = assay: Antimicrobial activity against methicillin-resistant Staphylococcus aureus isolate 80754 by broth microdilution method; format: functional; procedure, shortened: as §1
Staphylococcus aureus [23] = assay: Antimicrobial activity against methicillin-resistant Staphylococcus aureus isolate 7365 by broth microdilution method; format: functional; procedure, shortened: as §1
Staphylococcus aureus [24] = assay: Antimicrobial activity against methicillin-resistant Staphylococcus aureus isolate 0441 by broth microdilution method; format: functional; procedure, shortened: as §1
Staphylococcus aureus [25] = assay: Antimicrobial activity against methicillin-resistant Staphylococcus aureus isolate 071410 by broth microdilution method; format: functional; procedure, shortened: as §1

Compound: CCOC(=O)c1c2c(n3cc(Br)ccc13)C(=O)c1ncccc1C2=O
- MIC (Staphylococcus aureus [1]): 0.016 µg/mL (≈ 0.0401 µM)
- MIC (Staphylococcus aureus [2]): 0.016 µg/mL (≈ 0.0401 µM)
- MIC (Staphylococcus aureus [3]): 0.016 µg/mL (≈ 0.0401 µM)
- MIC (Staphylococcus aureus [4]): 0.016 µg/mL (≈ 0.0401 µM)
- MIC (Staphylococcus aureus [5]): 0.016 µg/mL (≈ 0.0401 µM)
- MIC (Staphylococcus aureus [6]): 0.032 µg/mL (≈ 0.0802 µM)
- MIC (Staphylococcus aureus [7]): 0.032 µg/mL (≈ 0.0802 µM)
- inhibition (Escherichia coli [8]): 78%
- inhibition (Escherichia coli [9]): 98%
- inhibition [10]: inactive
- inhibition (Staphylococcus aureus [11]): Active
- inhibition (Staphylococcus aureus [12]): Active
- inhibition (Escherichia coli [13]): inactive
- inhibition (Escherichia coli [14]): Active
- inhibition (Staphylococcus aureus [15]): 84%
- Ratio (Staphylococcus aureus [16]): 16
- MIC (Escherichia coli [17]): > 64 µg/mL
- MIC [18]: 64 µg/mL (≈ 160 µM)
- MIC (Pseudomonas aeruginosa): > 64 µg/mL
- MIC (Streptococcus): 0.031 µg/mL (≈ 0.0777 µM)
- MIC (Staphylococcus aureus [19]): 0.063 µg/mL (≈ 0.158 µM)
- MIC [20]: 0.063 µg/mL (≈ 0.158 µM)
- MIC (Enterococcus faecalis): 0.016 µg/mL (≈ 0.0401 µM)
- MIC (Candida albicans): > 64 µg/mL
- MIC (Staphylococcus aureus [21]): 0.063 µg/mL (≈ 0.158 µM)
- MIC (Staphylococcus aureus [22]): 0.063 µg/mL (≈ 0.158 µM)
- MIC (Staphylococcus aureus [23]): 0.063 µg/mL (≈ 0.158 µM)
- MIC (Staphylococcus aureus [24]): 0.032 µg/mL (≈ 0.0802 µM)
- MIC (Staphylococcus aureus [25]): 0.032 µg/mL (≈ 0.0802 µM)
